Active and inactive are the calls of the source. The rule behind the calls is not given here.
Tests used:
HeLa [1] = assay: Cytotoxicity against human HeLa cells 10 uM after 24 hrs by MTS assay; format: cell-based
Method in brief: (§1)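 HeLa cells at ~80% confluence, uninfected, exposed to 1–100 μM PPMO or water (mock) in serum-free DMEM-F-12 (1:1) for 24 h. MTS reagent was added for 4 h and absorbance read at 492 nm. Viability was expressed as percent of water-treated cells (set to 100%), averaged over 12 wells.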

HeLa [2] = assay: Cytotoxicity against human HeLa cells at 10 uM by MTS assay; format: cell-based; method in brief: as §1
HeLa [3] = assay: Cytotoxicity against human HeLa cells at 10 uM after 48 hrs by MTS assay; format: cell-based
Method in brief: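 Time-course viability: uninfected HeLa cells were kept in 10 μM PPMO in DMEM-F-12 and assayed at time points from 10 to 69 h after treatment began. Read-out was the MTS reagent for 4 h with absorbance at 492 nm. Results are given as percent of water-mock cells, each point the mean of 12 wells.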

Poliovirus 1 = assay: Antiviral activity against Human poliovirus type 1 infected in Human HeLa cell assessed as inhibition of translation at 10 ug/ml by luciferase reporter gene assay; format: functional, organism-based
Method in brief: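 In-cell translation control: HeLa cells electroporated with 20 μg PV1-Luc replicon RNA were placed in medium with 10 μg/ml puromycin at 37°C in 5% CO2. Luciferase in lysates was read by luminometer at hourly time points after transfection. Two experiments were averaged.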

Vero = assay: Cytotoxicity against African green monkey Vero cells at 10 uM after 24 hrs by MTS assay; format: cell-based; settings: chlorocebus sabaeus
SK-N-MC = assay: Cytotoxicity against human SK-N-MC cell at 10 uM after 24 hrs by MTS assay; format: cell-based

**Q.** What does the source list for `Cc1cn([C@H]2CN(P(=O)(OC[C@@H]3CN(P(=O)(OC[C@@H]4CN(P(=O)(OC[C@@H]5CNC[C@H](n6ccc(N)nc6=O)O5)N(C)C)C[C@H](n5cnc6c(N)ncnc65)O4)N(C)C)C[C@H](n4ccc(N)nc4=O)O3)N(C)C)C[C@@H](COP(=O)(N(C)C)N3C[C@@H](COP(=O)(N(C)C)N4C[C@@H](COP(=O)(N(C)C)N5C[C@@H](COP(=O)(N(C)C)N6C[C@@H](COP(=O)(N(C)C)N7C[C@@H](COP(=O)(N(C)C)N8C[C@@H](COP(=O)(N(C)C)N9C[C@@H](COP(=O)(N(C)C)N%10C[C@@H](COP(=O)(N(C)C)N%11C[C@@H](COP(=O)(N(C)C)N%12C[C@@H](COP(=O)(N(C)C)N%13C[C@@H](COP(=O)(N(C)C)N%14C[C@@H](COP(=O)(N(C)C)N%15C[C@@H](COP(=O)(N(C)C)N%16C[C@@H](COP(=O)(N(C)C)N%17C[C@@H](COP(=O)(N(C)C)N%18C[C@@H](COP(=O)(N(C)C)N%19C[C@@H](COP(=O)(N(C)C)N%20C[C@@H](COP(=O)(N(C)C)N%21C[C@@H](COP(=O)(N(C)C)N%22C[C@@H](COP(=O)(N(C)C)N%23CCN(C(=O)CCNC(=O)CCCCCNC(=O)[C@H](CCCNC(=N)N)NC(=O)CCCCCNC(=O)[C@H](CCCNC(=N)N)NC(=O)[C@H](CCCNC(=N)N)NC(=O)CCCCCNC(=O)[C@H](CCCNC(=N)N)NC(=O)[C@H](CCCNC(=N)N)NC(=O)CCCCCNC(=O)[C@H](CCCNC(=N)N)NC(=O)[C@H](CCCNC(=N)N)NC(=O)CCCCCNC(=O)[C@@H](N)CCCNC(=N)N)CC%23)O[C@@H](n%23ccc(N)nc%23=O)C%22)O[C@@H](n%22cnc%23c(N)ncnc%23%22)C%21)O[C@@H](n%21cnc%22c(N)ncnc%22%21)C%20)O[C@@H](n%20ccc(N)nc%20=O)C%19)O[C@@H](n%19cnc%20c(=O)[nH]c(N)nc%20%19)C%18)O[C@@H](n%18ccc(N)nc%18=O)C%17)O[C@@H](n%17cnc%18c(N)ncnc%18%17)C%16)O[C@@H](n%16cnc%17c(=O)[nH]c(N)nc%17%16)C%15)O[C@@H](n%15ccc(N)nc%15=O)C%14)O[C@@H](n%14ccc(N)nc%14=O)C%13)O[C@@H](n%13cc(C)c(=O)[nH]c%13=O)C%12)O[C@@H](n%12cnc%13c(=O)[nH]c(N)nc%13%12)C%11)O[C@@H](n%11cnc%12c(=O)[nH]c(N)nc%12%11)C%10)O[C@@H](n%10cnc%11c(N)ncnc%11%10)C9)O[C@@H](n9ccc(N)nc9=O)C8)O[C@@H](n8ccc(N)nc8=O)C7)O[C@@H](n7cnc8c(N)ncnc87)C6)O[C@@H](n6ccc(N)nc6=O)C5)O[C@@H](n5ccc(N)nc5=O)C4)O[C@@H](n4cnc5c(=O)[nH]c(N)nc54)C3)O2)c(=O)[nH]c1=O` (stereo partly specified)?
**A.** Activity (HeLa [1]): Toxic; Activity (HeLa [2]): Non-toxic; Activity (HeLa [3]): Toxic; Activity (Poliovirus 1): inactive; Activity (Vero): Non-toxic; Activity (SK-N-MC): Non-toxic
